These results are taken from ChEMBL document CHEMBL3045825, “Synthesis, fungicidal activity, and structure-activity relationship of 2-oxo- and 2-hydroxycycloalkylsulfonamides” (J Agric Food Chem, 2010).

Assay [1] relates to Botrytis cinerea. Kind of assay: Fungicidal activity against Botryotinia fuckeliana assessed as inhibition of mycelial growth. The class given is functional, organism-based.
Assay [2] has as its system Botrytis cinerea. Kind of assay: Fungicidal activity against Botryotinia fuckeliana grown on compound pre-treated cucumber leaves assessed as control efficiency against gray mold disease on leaves at 31.25 ug/mL. Format: functional. The essentials: (§1)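 Cucumber leaves sprayed with formulation diluted in water (500, 125, 31.25 μg/mL), air-dried, then upper surface inoculated with 6 mm plugs of B. cinerea Pers. maintained on PDA. Disease spot diameter measured; control efficiency from inhibition-rate equation. Procedure repeated 3 times, 9 replicates; procymidone and pyrimethanil (95%) positive controls.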

The subject of assay [3] is Botrytis cinerea. Kind of assay: Fungicidal activity against Botryotinia fuckeliana grown on compound pre-treated cucumber leaves assessed as control efficiency against gray mold disease on leaves at 125 ug/mL. Format: functional. An outline of the steps:
as §1

Assay [4] deals with Botrytis cinerea. Nature of the assay: Fungicidal activity against Botryotinia fuckeliana grown on compound pre-treated cucumber leaves assessed as control efficiency against gray mold disease on leaves at 500 ug/mL. The class given is functional. An outline of the steps: as §1
Assay [5] concerns Botrytis cinerea. Nature of the assay: Fungicidal activity against Botryotinia fuckeliana assessed as inhibition spore germination. Format: functional, organism-based. An outline of the steps:
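Conidial germination on microscope slides: B. cinerea conidia about 2×10⁵ spores/mL in 0.05% Tween 80; acetone stock (5000 μg/mL) diluted in suspension to final 200, 50, 12.5, 3.12, 0.78 μg/mL. 30 μL on concave slide, humid chamber 23 °C, 100% RH, 8 h; germinated conidia counted in five fields. Three replicates; procymidone positive control.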

In assay [6] the test system is Botrytis cinerea. Kind of assay: Potency index, ratio of EC80 for procymidone to EC80 for test compound against Botryotinia fuckeliana assessed as inhibition of mycelial growth. Format: functional.

The structures appear in SMILES notation. ≈ marks a conversion by molar mass, not a printed value. Where only a bound is given, the exact number is not on record here.

One may read the EC50 as the midpoint of the concentration-response curve. By EC80 is commonly meant the point of the concentration-response curve where the effect stands at 80%. For the compound `Cc1cc(F)ccc1NS(=O)(=O)C1CCCCC1O` (configuration not stated), in the assay with Botrytis cinerea [1], the EC50 was 34.1 µg/mL (≈ 119 µM) and the EC80 amounted to 310 µg/mL (≈ 1080 µM).

`O=S(=O)(Nc1ccc(Cl)cc1C(F)(F)F)C1CCCCCCCCCCC1O` (configuration not stated): the 50% effective concentration (EC50) in the assay on Botrytis cinerea [1] stood at 5.72 µg/mL (≈ 12.9 µM); in the assay on Botrytis cinerea [5] it was 420 µg/mL (≈ 950 µM). The EC80 in the assay on Botrytis cinerea [1] is 49.4 µg/mL (≈ 112 µM); in the assay on Botrytis cinerea [5], over 1000 µg/mL. Besides, the figures for the Efficacy in the assay on Botrytis cinerea [2], in the assay with Botrytis cinerea [3] and in the assay on Botrytis cinerea [4] were 8.45%, 15.49% and 26.06%, respectively.

`O=S(=O)(Nc1ccc(Cl)cc1)C1CCCCC1O` (configuration not stated): in the assay with Botrytis cinerea [1], the EC50 was determined as 7.38 µg/mL (≈ 25.5 µM) and the EC80 came out at 86.5 µg/mL (≈ 298 µM).

On to `CC12CC1(C)C(=O)N(c1cc(Cl)cc(Cl)c1)C2=O` (configuration not stated) [PROCYMIDONE], for which the EC50 with Botrytis cinerea [1] came out at 0.99 µg/mL (≈ 3.48 µM). Besides, in the assay on Botrytis cinerea [1], the concentration for an effect of 80% (EC80) was 2.96 µg/mL (≈ 10.4 µM). In addition, the figures for the Efficacy with Botrytis cinerea [2], with Botrytis cinerea [3] and in the assay on Botrytis cinerea [4] were 61.27%, 73.59% and 91.78%, respectively.

With `O=S(=O)(Nc1ccccc1Cl)C1CCCCC1O` (configuration not stated), in the assay with Botrytis cinerea [1], the EC50 is 75.6 µg/mL (≈ 261 µM) and the EC80 was over 10000 µg/mL.

For the compound `O=S(=O)(Nc1ccc(Cl)cc1C(F)(F)F)C1CCCCCCC1O` (configuration not stated), in the assay on Botrytis cinerea [6], the Ratio was 1.18. Also, the EC50 in the assay with Botrytis cinerea [1] stood at 1.09 µg/mL (≈ 2.83 µM); with Botrytis cinerea [5] it was 23.6 µg/mL (≈ 61.2 µM). In addition, the figures for the EC80 in the assay with Botrytis cinerea [1] and with Botrytis cinerea [5] were 2.5 µg/mL (≈ 6.48 µM) and 693 µg/mL (≈ 1800 µM), respectively. Also, the Efficacy is on record as 91.49% with Botrytis cinerea [2], 93.55% in the assay on Botrytis cinerea [3] and 94.42% with Botrytis cinerea [4].

In the case of `O=S(=O)(Nc1ccccc1F)C1CCCCC1O` (configuration not stated), in the assay on Botrytis cinerea [1], the EC50 was 24 µg/mL (≈ 87.8 µM) and the 80% effect concentration (EC80) was found to be 84.2 µg/mL (≈ 308 µM).

Consider `Cc1ccc(NS(=O)(=O)C2CCCCC2O)cc1` (configuration not stated), for which, in the assay with Botrytis cinerea [1], the EC50 came out at 18 µg/mL (≈ 66.9 µM) and the EC80 was 65.4 µg/mL (≈ 243 µM).

As to `O=S(=O)(Nc1ccc(C(F)(F)F)cc1)C1CCCCC1O` (configuration not stated), in the assay with Botrytis cinerea [1], the EC50 stood at 8.79 µg/mL (≈ 27.2 µM) and the EC80 is 65.9 µg/mL (≈ 204 µM).

For `CCc1cccc(C)c1NS(=O)(=O)C1CCCCC1O` (configuration not stated), in the assay with Botrytis cinerea [1], the EC50 is 105 µg/mL (≈ 352 µM) and the EC80 is over 10000 µg/mL.

For `O=S(=O)(Nc1cc(C(F)(F)F)ccc1C(F)(F)F)C1CCCCC1O` (configuration not stated), in the assay on Botrytis cinerea [1], the EC50 stood at 2.53 µg/mL (≈ 6.47 µM) and the 80% effect concentration (EC80) worked out at 16 µg/mL (≈ 40.9 µM).

With `O=S(=O)(Nc1ccc(Cl)cc1Cl)C1CCCCC1O` (configuration not stated), in the assay on Botrytis cinerea [1], the EC50 is 53.2 µg/mL (≈ 164 µM) and the EC80 was 518 µg/mL (≈ 1600 µM).

Take `O=S(=O)(Nc1ccc(Cl)c(Cl)c1)C1CCCCC1O` (configuration not stated): in the assay with Botrytis cinerea [1], the EC50 is 7.8 µg/mL (≈ 24.1 µM) and the EC80 was determined as 25.5 µg/mL (≈ 78.6 µM).

As for `O=C1CCCCCC1S(=O)(=O)Nc1ccc(Cl)cc1C(F)(F)F` (configuration not stated), the EC50 in the assay with Botrytis cinerea [1] was 0.8 µg/mL (≈ 2.16 µM); with Botrytis cinerea [5], 18.1 µg/mL (≈ 48.9 µM). Moreover, the EC80 stood at 3.7 µg/mL (≈ 10 µM) in the assay on Botrytis cinerea [1] and 388 µg/mL (≈ 1050 µM) in the assay on Botrytis cinerea [5]. In addition, the Efficacy in the assay with Botrytis cinerea [2] was determined as 11.97%; in the assay with Botrytis cinerea [3], 21.95%; in the assay with Botrytis cinerea [4] it was 49.53%.

With `O=S(=O)(Nc1ccc(Cl)cc1C(F)(F)F)C1CCCCCC1O` (configuration not stated), the results for the EC50 in the assay on Botrytis cinerea [1] and in the assay on Botrytis cinerea [5] were 0.85 µg/mL (≈ 2.29 µM) and 77 µg/mL (≈ 207 µM), respectively. In addition, the EC80 is 5.27 µg/mL (≈ 14.2 µM) in the assay with Botrytis cinerea [1] and over 1000 µg/mL in the assay with Botrytis cinerea [5]. In addition, the Efficacy in the assay with Botrytis cinerea [2] was 74.77%; in the assay with Botrytis cinerea [3], 92.67%; in the assay on Botrytis cinerea [4], 95.01%.

On to `O=C1CCCCC1S(=O)(=O)Nc1ccc(Cl)cc1C(F)(F)F` (configuration not stated), for which the EC50 in the assay with Botrytis cinerea [1] came out at 2.16 µg/mL (≈ 6.07 µM); in the assay with Botrytis cinerea [5], 4.21 µg/mL (≈ 11.8 µM). The concentration for an effect of 80% (EC80) worked out at 5.2 µg/mL (≈ 14.6 µM) in the assay with Botrytis cinerea [1] and 124 µg/mL (≈ 349 µM) in the assay on Botrytis cinerea [5]. Moreover, the Efficacy in the assay with Botrytis cinerea [2] amounted to 16.08%; in the assay with Botrytis cinerea [3] it was 20.78%; in the assay on Botrytis cinerea [4], 28.99%.

In the case of `O=S(=O)(Nc1ccccc1Br)C1CCCCC1O` (configuration not stated), in the assay with Botrytis cinerea [1], the EC50 was found to be 11 µg/mL (≈ 32.9 µM) and the EC80 was 250 µg/mL (≈ 749 µM).

Consider `COc1ccc(OC)c(NS(=O)(=O)C2CCCCC2O)c1` (configuration not stated), for which, in the assay with Botrytis cinerea [1], the EC50 is 22.3 µg/mL (≈ 70.7 µM) and the concentration for an effect of 80% (EC80) is 181 µg/mL (≈ 575 µM).

Regarding `O=S(=O)(Nc1ccc(Cl)cc1C(F)(F)F)C1CCCC1O` (configuration not stated), the EC50 with Botrytis cinerea [1] is 36.4 µg/mL (≈ 106 µM); with Botrytis cinerea [5] it was 5.29 µg/mL (≈ 15.4 µM). For the same compound, the EC80 in the assay on Botrytis cinerea [1] turned out to be 64.4 µg/mL (≈ 187 µM); in the assay on Botrytis cinerea [5] it was 43 µg/mL (≈ 125 µM). Further, the values for the Efficacy in the assay on Botrytis cinerea [2], with Botrytis cinerea [3] and in the assay on Botrytis cinerea [4] were 62.44%, 68.9% and 81.12%, respectively.

Take `O=S(=O)(Nc1ccccc1)C1CCCCC1O` (configuration not stated): in the assay with Botrytis cinerea [1], the EC50 turned out to be 22.9 µg/mL (≈ 89.7 µM) and the concentration for an effect of 80% (EC80) was determined as 443 µg/mL (≈ 1740 µM).

For `O=C1CCCCCCCCCCC1S(=O)(=O)Nc1ccc(Cl)cc1C(F)(F)F` (configuration not stated), the figures for the EC50 in the assay with Botrytis cinerea [1] and in the assay with Botrytis cinerea [5] were 1.94 µg/mL (≈ 4.41 µM) and 3.24 µg/mL (≈ 7.36 µM), respectively. For the same compound, the concentration for an effect of 80% (EC80) with Botrytis cinerea [1] is 39.8 µg/mL (≈ 90.5 µM); in the assay with Botrytis cinerea [5], 115 µg/mL (≈ 260 µM). Besides, the Efficacy was determined as 82.98% in the assay with Botrytis cinerea [2], 95.6% in the assay on Botrytis cinerea [3] and 97.07% in the assay with Botrytis cinerea [4].

Take `O=S(=O)(Nc1ccc(Br)cc1)C1CCCCC1O` (configuration not stated): in the assay with Botrytis cinerea [1], the EC50 worked out at 7.07 µg/mL (≈ 21.2 µM) and the EC80 came to 21.4 µg/mL (≈ 64 µM).

For the compound `O=S(=O)(Nc1ccc(Cl)cc1C(F)(F)F)C1CCCCC1O` (configuration not stated), the EC50 in the assay on Botrytis cinerea [1] was 3.37 µg/mL (≈ 9.42 µM); in the assay on Botrytis cinerea [5], 40.1 µg/mL (≈ 112 µM). For the same compound, the EC80 in the assay with Botrytis cinerea [1] was determined as 14.3 µg/mL (≈ 39.9 µM); in the assay on Botrytis cinerea [5], 260 µg/mL (≈ 727 µM). In addition, the results for the Efficacy with Botrytis cinerea [2], in the assay with Botrytis cinerea [3] and in the assay with Botrytis cinerea [4] were 53.05%, 72.42% and 93.54%, respectively.

As to `Cc1ccc(NS(=O)(=O)C2CCCCC2O)c(C)c1` (configuration not stated), in the assay with Botrytis cinerea [1], the EC50 is 21.5 µg/mL (≈ 75.8 µM) and the EC80 was found to be 332 µg/mL (≈ 1170 µM).

Consider `Cc1cc(C)nc(Nc2ccccc2)n1` [PYRIMETHANIL], for which the Efficacy stood at 76.53% with Botrytis cinerea [2], 82.98% with Botrytis cinerea [3] and 100% with Botrytis cinerea [4].

As for `O=C1CCCCCCC1S(=O)(=O)Nc1ccc(Cl)cc1C(F)(F)F` (configuration not stated), the Ratio with Botrytis cinerea [6] turned out to be 1.03. Moreover, the values for the EC50 in the assay with Botrytis cinerea [1] and in the assay with Botrytis cinerea [5] were 1.22 µg/mL (≈ 3.18 µM) and 19 µg/mL (≈ 49.4 µM), respectively. In addition, the EC80 in the assay with Botrytis cinerea [1] is 2.88 µg/mL (≈ 7.5 µM); in the assay on Botrytis cinerea [5], 549 µg/mL (≈ 1430 µM). Besides, the Efficacy worked out at 64.79% in the assay with Botrytis cinerea [2], 67.14% with Botrytis cinerea [3] and 67.72% in the assay with Botrytis cinerea [4].

In the case of `O=C1CCCC1S(=O)(=O)Nc1ccc(Cl)cc1C(F)(F)F` (configuration not stated), the EC50 in the assay on Botrytis cinerea [1] is 2.5 µg/mL (≈ 7.32 µM); in the assay on Botrytis cinerea [5] it was 4.21 µg/mL (≈ 12.3 µM). For the same compound, the EC80 in the assay on Botrytis cinerea [1] is 15.1 µg/mL (≈ 44.1 µM); in the assay with Botrytis cinerea [5], 227 µg/mL (≈ 663 µM). The Efficacy in the assay on Botrytis cinerea [2] stood at 60.68%; with Botrytis cinerea [3], 72.42%; in the assay with Botrytis cinerea [4], 74.77%.

Regarding `O=S(=O)(Nc1cc(C(F)(F)F)cc(C(F)(F)F)c1)C1CCCCC1O` (configuration not stated), in the assay on Botrytis cinerea [1], the EC50 came out at 4.44 µg/mL (≈ 11.3 µM) and the EC80 came to 14.6 µg/mL (≈ 37.4 µM).
